Assay [1] has as its system Mus musculus. Nature of the assay: Activity in ICR mice (Mus musculus) infected with Plasmodium berghei NK65 after 4 days at 25 mg/kg/day, intraperitoneally assessed as mean survival days. To be noted: route intraperitoneal. The format is functional. The essentials:
(§1)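 Peters' 4-day suppressive test; P. berghei NK65 (drug-sensitive) in groups of five ICR mice; compound given daily for 4 days, ip or po at the stated mg kg-1 day-1. Mice followed after treatment ends; mean survival days recorded against untreated infected controls.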

In assay [2] the test system is L6. Nature of the assay: Cytotoxicity against rat L6 cell line. The class given is functional, cell-based. The essentials:
(§2)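 Rat skeletal myoblast L-6 line used for cytotoxicity; EC50 determined. Antiplasmodial EC50 was measured against chloroquine-resistant P. falciparum strain K1 in vitro by the Desjardins method. Selectivity index = EC50(L-6)/EC50(P. falciparum K1).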

Assay [3] deals with L6. Description: Selectivity index, EC50 for L6 cells/EC50 for Plasmodium falciparum K1. The format is functional. The essentials: as §2
Another assay relates to Plasmodium falciparum. Nature of the assay: Antimalarial activity against chloroquine-resistant Plasmodium falciparum K1. The format is functional, organism-based. In short, it runs like this: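 P. falciparum K1 (chloroquine-resistant) tested in vitro by the Desjardins method; activity given as EC50.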
The subject of assay [4] is Plasmodium berghei. Description: Suppression of Plasmodium berghei NK65 infected ICR mice (Mus musculus) at 25 mg/kg/day intraperitoneal dose over 4 days. The class given is functional. The essentials:
(§3)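 Peters' 4-day suppressive test: ICR mice (five per group) infected with drug-sensitive P. berghei NK65, dosed daily for 4 days intraperitoneally or per os. Percent suppression = reduction of parasitemia in treated versus untreated infected control mice. Mice were observed after treatment to record mean survival days.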

Assay [5] deals with Mus musculus. Nature of the assay: Activity in ICR mice (Mus musculus) infected with Plasmodium berghei NK65 after 4 days at 40 mg/kg/day, intraperitoneally assessed as mean survival days. To be noted: route intraperitoneal. The format is functional. In short, it runs like this:
as §1

Assay [6] concerns Mus musculus. Description: Activity in ICR mice (Mus musculus) infected with Plasmodium berghei NK65 after 4 days at 10 mg/kg/day, intraperitoneally assessed as mean survival days. To be noted: route intraperitoneal. The class given is functional. The essentials:
as §1

Assay [7] has as its system Plasmodium berghei. Nature of the assay: Suppression of Plasmodium berghei NK65 infected ICR mice (Mus musculus) at 40 mg/kg/day intraperitoneal dose over 4 days. The class given is functional. In short, it runs like this:
as §3

The test system of assay [8] is Plasmodium berghei. Nature of the assay: Suppression of Plasmodium berghei NK65 infected ICR mice (Mus musculus) at 10 mg/kg/day intraperitoneal dose over 4 days. The class given is functional. In short, it runs like this: as §3
In assay [9] the test system is Mus musculus. Description: Activity in ICR mice (Mus musculus) infected with Plasmodium berghei NK65 after 4 days at 20 mg/kg/day, intraperitoneally assessed as mean survival days. The format is functional. To be noted: route intraperitoneal. The essentials:
as §1

For assay [10], the system named is Plasmodium berghei. Nature of the assay: Suppression of Plasmodium berghei NK65 infected ICR mice (Mus musculus) at 20 mg/kg/day intraperitoneal dose over 4 days. The format is functional. In short, it runs like this: as §3
For assay [11], the system named is Mus musculus. Nature of the assay: Activity in ICR mice (Mus musculus) infected with Plasmodium berghei NK65 after 4 days at 100 mg/kg/day, perorally assessed as mean survival days. The format is functional. To be noted: route oral. In short, it runs like this:
as §1

Assay [12] relates to Plasmodium berghei. Description: Suppression of Plasmodium berghei NK65 infected ICR mice (Mus musculus) at 100 mg/kg/day peroral dose over 4 days. The class given is functional. To be noted: route oral. The essentials: as §3

For orientation: EC50 means the concentration needed to bring the measured effect to its halfway point. A higher EC50 goes with a need for much substance.

For the compound `CCN1C(=O)/C(=C2\Sc3ccccc3N2C)S/C1=N\c1sc2cc(Cl)ccc2[n+]1C.[Cl-]`, the Activity in the assay on Mus musculus [1] is 5.5 days.

For the compound `CCN1C(=O)/C(=c2/s/c(=C3/SCCN3C)c(=O)n2CC)S/C1=N\c1sc2cc(Cl)ccc2[n+]1C.[Cl-]`, the values for the EC50 in the assay on L6 [2] and with Plasmodium falciparum were 12 µM and 0.023 µM, respectively. The Selectivity index in the assay on L6 [3] is 520. In the assay with Mus musculus [1], the Activity was determined as 16 days.

On to `CCN1C(=O)/C(=c2/s/c(=C3/SCCN3C)c(=O)n2CC)S/C1=N\c1sc2cc(OC)ccc2[n+]1C.[Cl-]`, for which the Activity in the assay on Plasmodium berghei [4] was 95%; with Mus musculus [1], 5 days.

As for `CCN1C(=O)/C(=c2/s/c(=C3/C=CC=CN3C)c(=O)n2CC)S/C1=N\c1sc2cc(OC)ccc2[n+]1C.[Cl-]`, the Activity stood at 98.3% in the assay on Plasmodium berghei [4] and 6.3 days in the assay on Mus musculus [1].

As to `CCN1C(=O)/C(=c2/s/c(=C3/C=CC=CN3C)c(=O)n2CC)S/C1=N\c1scc(-c2ccc(Cl)cc2)[n+]1C.[Cl-]`, the Activity in the assay on Plasmodium berghei [4] turned out to be 95.6%; in the assay with Mus musculus [1] it was 5.3 days.

As to `CCN1C(=O)/C(=c2/s/c(=C3/C=CC=CN3C)c(=O)n2CC)S/C1=N\c1sc2cc(F)ccc2[n+]1C.[Cl-]`, the Activity amounted to 79.5% in the assay on Plasmodium berghei [4] and 10.8 days with Mus musculus [1].

In the case of `CCN1C(=O)/C(=c2/s/c(=C3/C=CC=CN3C)c(=O)n2CC)S/C1=N\c1sc2ccccc2[n+]1C.[Cl-]`, the Activity in the assay on Plasmodium berghei [4] was 96.4%; in the assay with Mus musculus [5], 7.8 days; in the assay on Mus musculus [6], 9.8 days; with Plasmodium berghei [7], 97.8%; with Plasmodium berghei [8], 70.8%; in the assay with Mus musculus [9], 19 days. The values for the Activity in the assay with Plasmodium berghei [10] and in the assay on Mus musculus [1] were 92.4% and 22 days, respectively. Further, the EC50 with L6 [2] was determined as 14 µM; in the assay with Plasmodium falciparum, 0.022 µM. In addition, the Selectivity index in the assay with L6 [3] turned out to be 640.

As to `C=CCN1C(=O)/C(=c2/s/c(=C3/C=CC=CN3C)c(=O)n2CC)S/C1=N\c1sc2cc(Cl)ccc2[n+]1C.[Cl-]`, the Activity with Plasmodium berghei [4] turned out to be 95.7%; in the assay with Mus musculus [1], 18 days.

Take `CCN(CC)CCCC(C)Nc1ccnc2cc(Cl)ccc12` (stereo not given) [CHLOROQUINE]: the Activity was 22.7 days in the assay with Mus musculus [6] and 90.6% in the assay with Plasmodium berghei [8]. The EC50 in the assay on Plasmodium falciparum came out at 0.15 µM.

Regarding `CCN1C(=O)/C(=C2\C=Cc3ccccc3N2C)S/C1=N\c1sc2cc(Cl)ccc2[n+]1C.[Cl-]`, the concentration giving a half-maximal response (EC50) in the assay with L6 [2] was 11 µM; with Plasmodium falciparum, 0.0044 µM. The compound also displayed a Selectivity index in the assay on L6 [3] of 2500.

For `CCN1C(=O)/C(=c2/s/c(=C3/C=CC=CN3C)c(=O)n2CC)S/C1=N\c1sc2cc(Cl)ccc2[n+]1C.[Cl-]`, the Activity in the assay with Mus musculus [11] was determined as 6.5 days; with Plasmodium berghei [12], 41.7%; in the assay on Mus musculus [5], 7 days; with Mus musculus [6] it was 11.8 days; in the assay with Mus musculus [9], 20.3 days; in the assay with Mus musculus [1] it was 25.3 days. Besides, the results for the EC50 in the assay on L6 [2] and in the assay with Plasmodium falciparum were 46 µM and 0.01 µM, respectively. In the assay with L6 [3], this compound showed a Selectivity index of 4600.

On to `C=CCN1C(=O)/C(=c2/s/c(=C3/SCCN3C)c(=O)n2CC)S/C1=N\c1sc2cc(Cl)ccc2[n+]1C.[Cl-]`, for which the Activity in the assay on Plasmodium berghei [4] is 73.1%; with Mus musculus [1] it was 12.8 days.

Regarding `CCn1c(=O)/c(=C2\C=CC=CN2C)s/c1=C1\S/C(=N\c2sc3cc(Cl)ccc3[n+]2C)N(C(C)C)C1=O.[Cl-]`, the Activity in the assay on Mus musculus [1] is 7.7 days.

With `CCN1C(=O)/C(=C2\C=Cc3ccccc3N2C)S/C1=N\c1cccc[n+]1C.[Cl-]`, the EC50 in the assay on L6 [2] is 120 µM; with Plasmodium falciparum it was 0.0059 µM. The compound also returned a Selectivity index with L6 [3] of 20000.

With `C=CC[n+]1ccccc1/C=c1\s/c(=C2/Sc3ccccc3N2C)c(=O)n1C.Cc1ccc(S(=O)(=O)[O-])cc1`, the results for the EC50 in the assay with L6 [2] and in the assay on Plasmodium falciparum were 100 µM and 0.019 µM, respectively. In the assay on L6 [3], this compound had a Selectivity index of 5000. In the assay on Plasmodium berghei [8], the Activity is 27%.

Take `CCN1C(=O)/C(=c2/s/c(=C3/C=Cc4ccccc4N3C)c(=O)n2CC)S/C1=N\c1cccc[n+]1C.[Cl-]`: the Activity in the assay with Plasmodium berghei [4] is 78.4%; with Mus musculus [1], 5.6 days.

Regarding `CCN1C(=O)/C(=c2/s/c(=C3/C=Cc4ccccc4N3C)c(=O)n2CC)S/C1=N\c1sc2cc(Cl)ccc2[n+]1C.[Cl-]`, the Activity was 49.7% in the assay with Plasmodium berghei [4] and 7 days with Mus musculus [1].

Source of the values: ChEMBL document CHEMBL1138931, “Synthesis and antimalarial efficacy of aza-fused rhodacyanines in vitro and in the P. berghei mouse model” (J Med Chem, 2006).
